Data published in publication PMC9638899 (Nucleic Acids Research, 2022).
Values joined by “and” are separate entries in the source; they are usually repeats but may differ in a detail not shown here. Equal entries are not always repeated.

Columns and labels:
Sis0455 T10G [1] = experiment: ITC binding of cA4 to Sis0455 T10G; parameters: species or system Sulfolobus islandicus; conditions: 25°C, T10G mutant
How it was run: (§1)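 His-tagged Sis0455 mutants (site-directed) were expressed in E. coli BL21 pRARE and purified. Protein and cA4 were dialysed into 50 mM HEPES pH 8.0, 300 mM KCl. cA4 (~50 or 100 μM, syringe) was titrated into protein (~5 or 10 μM) at 25°C: one 0.4 μl injection, then 19 × 2 μl, 150 s apart, 750 rpm. cA4-into-buffer controls were run. Normalised heats were fitted to a single-site model.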

Sis0455 N138G [2] = experiment: ITC binding of cA4 to Sis0455 N138G; parameters: species or system Sulfolobus islandicus; conditions: 25°C, N138G mutant
How it was run: as §1

Sis0455 N138G [3] = experiment: cA4 cleavage activity assay, LC ESI-MS, Sis0455 N138G; format: biochemical, Sulfolobus islandicus; conditions: 40 μM cA4, 2 μM enzyme, 70°C, one hour
How it was run: (§2)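 Each 50 μl reaction held 40 μM cA4 and 2 μM His-tagged Sis0455 variant (E. coli-expressed) in 20 mM Tris pH 8.0, 100 mM NaCl, 1 mM EDTA, for 1 h at 70°C. A no-enzyme control was included. Reactions were stopped at 4°C, phenol-extracted, dried and taken up in 8.6 mM TEA pH 8.3. Products were separated on C18 reverse-phase UPLC (TEA/acetonitrile gradient, 30°C) and read by negative-ion ESI-MS. Runs were at least duplicates.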

Sis0811 [4] = experiment: Binding of cA4 to Sis0811; parameters: species or system Sulfolobus islandicus; conditions: Sis0811 versus SisCsx1
Sis0455-S11G = experiment: ITC binding of cA4 to Sis0455-S11G; parameters: species or system Sulfolobus islandicus
Sis0455-K106G [5] = experiment: cA4 cleavage activity assay, LC ESI-MS, Sis0455-K106G; format: biochemical, Sulfolobus islandicus; conditions: 40 μM cA4, 2 μM enzyme, 70°C, one hour
How it was run: as §2

Sis0455 Q130G/Y133G [6] = experiment: ITC binding of cA4 to Sis0455 Q130G/Y133G; parameters: species or system Sulfolobus islandicus; conditions: 25°C, Q130G/Y133G mutant
How it was run: as §1

Sis0455 D75G = experiment: ITC binding of cA4 to Sis0455 D75G; parameters: species or system Sulfolobus islandicus; conditions: 25°C, D75G mutant
How it was run: as §1

Sis0455 [7] = experiment: ITC binding of cA4 to Sis0455 wild type; parameters: species or system Sulfolobus islandicus
Sis0811 [8] = experiment: cA4 cleavage time course, LC ESI-MS, Sis0811; format: biochemical, Sulfolobus islandicus; conditions: 70°C
Sis0455-R105G [9] = experiment: cA4 cleavage activity assay, LC ESI-MS, Sis0455-R105G; format: biochemical, Sulfolobus islandicus; conditions: 40 μM cA4, 2 μM enzyme, 70°C, one hour
How it was run: as §2

Sis0455 E41G/R134G = experiment: ITC binding of cA4 to Sis0455 E41G/R134G; parameters: species or system Sulfolobus islandicus; conditions: 25°C, E41G/R134G mutant
How it was run: as §1

Sis0455 E17G/T37G = experiment: ITC binding of cA4 to Sis0455 E17G/T37G; parameters: species or system Sulfolobus islandicus; conditions: 25°C, E17G/T37G mutant
How it was run: as §1

Sis0455-K106G [10] = experiment: ITC binding of cA4 to Sis0455-K106G; parameters: species or system Sulfolobus islandicus; conditions: 25°C, K106G mutant
How it was run: as §1

[11] = tested on: Sis0455 E17/E37 glycine substitution; experiment: cA4 cleavage activity assay, LC ESI-MS, Sis0455 E17/E37 glycine substitution; format: biochemical, Sulfolobus islandicus; conditions: 40 μM cA4, 2 μM enzyme, 70°C, one hour, E17/E37 substituted by glycine
How it was run: as §2

Sis0455 Q130G/Y133G [12] = experiment: cA4 cleavage activity assay, LC ESI-MS, Sis0455 Q130G/Y133G; format: biochemical, Sulfolobus islandicus; conditions: 40 μM cA4, 2 μM enzyme, 70°C, one hour
How it was run: as §2

SisCsx1 [13] = experiment: Binding of cA4 to SisCsx1; parameters: species or system Sulfolobus islandicus; conditions: SisCsx1 versus Sis0455
Sis0455-R105G [14] = experiment: ITC binding of cA4 to Sis0455-R105G; parameters: species or system Sulfolobus islandicus; conditions: 25°C, R105G mutant
How it was run: as §1

Sis0455 [15] = experiment: cA4 cleavage activity assay and time course, LC ESI-MS, Sis0455; format: biochemical, Sulfolobus islandicus; conditions: time course, 40 μM cA4, 2 μM enzyme, 70°C
Sis0455-E41G/R134G = experiment: cA4 cleavage activity assay, LC ESI-MS, Sis0455-E41G/R134G; format: biochemical, Sulfolobus islandicus; conditions: 40 μM cA4, 2 μM enzyme, 70°C, one hour
How it was run: as §2

SisCsx1 [16] = conditions: cited from earlier work
Sis0455 T10G [17] = experiment: cA4 cleavage activity assay, LC ESI-MS, Sis0455 T10 glycine substitution; format: biochemical, Sulfolobus islandicus; conditions: 40 μM cA4, 2 μM enzyme, 70°C, one hour, T10 substituted by glycine
How it was run: as §2

Sso2081 = Sso2081 versus Sso1393; cited from earlier work

Cyclic tetraadenylate [cA4]
Kd (Sis0455 T10G [1]): 0.0353 µM
Kd (Sis0455 N138G [2]): 0.0105 µM
cA4 cleavage activity (Sis0455 N138G [3]): did not affect catalysis
affinity higher than that of SisCsx1 (Sis0811 [4]): 2 fold
Kd (Sis0455-S11G; ITC, 25°C, S11G variant): 0.0195 µM
decrease in the binding affinity (Sis0455-S11G; S11G variant versus wild type Sis0455): ~10 fold
cA4 cleavage activity (Sis0455-K106G [5]): abolished the cleavage activity
Kd (Sis0455 Q130G/Y133G [6]): 2.6 µM
cA4 binding (Sis0455 D75G): abolished cA4 binding
Kd (Sis0455 [7]; ITC, 25°C, wild type Sis0455): 0.0022 µM and 0.002 µM
higher affinity for cA4 of Sis0455 than Sis0811 (Sis0455 [7]; Sis0455 versus Sis0811 (ref 37)): 5 fold
time to cleave the second phosphodiester bond converting all the linear product in the P1 dinucleotide (Sis0811 [8]; Sis0811): 30 min
time to fully degrade cA4 producing 100% P1 product (Sis0811 [8]; Sis0811): 50 min
time to convert almost 100% of the cyclic molecule in the P3 linear product (Sis0811 [8]; Sis0811, first phosphodiester): 20 min
cA4 cleavage activity (Sis0455-R105G [9]): abrogated the nuclease activity
Kd (Sis0455 E41G/R134G): 0.0019 µM
Kd (Sis0455 E17G/T37G): 0.0035 µM
Kd (Sis0455-K106G [10]): 4.1 µM
cA4 cleavage activity [11]: did not affect catalysis
cA4 cleavage activity (Sis0455 Q130G/Y133G [12]): did not affect catalysis
affinity for cA4 lower than Sis0455 (SisCsx1 [13]): 10 fold
cA4 binding (Sis0455-R105G [14]): abolished cA4 binding
time to fully degrade cA4 producing 100% P1 product (Sis0455 [15]): 50 min
cA4 cleavage activity (Sis0455-E41G/R134G): showed cA4 as major specie
Kd (SisCsx1 [16]): 0.02 µM
cA4 cleavage activity (Sis0455 T10G [17]): did not affect catalysis
cA4 processing faster than Sso1393 (Sso2081): 10 fold
